Results reported in PubChem BioAssay AID652278 (Broad Institute, 2013).

test system: T. cruzi CAI/72 in J774, trypomastigote emergence, microscopy; experiment: trypomastigote re-emergence after compound withdrawal – imaging, CAI/72 strain, J774 macrophages, dry powder, set 2, mechanism study, late-stage follow-up (AID 652278); details: hits give high values
Method in brief: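 Test system: J774 macrophages, 9000 rad-arrested, infected with T. cruzi CAI/72 | Detection: Daily microscopic scoring of emerging trypomastigotes | Evaluation: Slope, emergence day versus concentration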

Point of comparison: `CC(C)N1C[C@@H](CN(C)Cc2ccc(Oc3ccccc3)cc2)Oc2c(NC(=O)c3ccncc3)cccc2C1=O`, slope of emergence day vs concentration 5. Against it:
- CN(C)CC#Cc1cccc(-c2nc(C(=O)N[C@@H]3CCN(Cc4ccccc4)C3)cc3c2[C@@H](CCO)N(S(=O)C(C)(C)C)C3)c1 (stereo partly specified) — lower, 1.89
- CC(C)N1C[C@@H](CN(C)CCc2ccc(Cl)c(Cl)c2)Oc2c(NC(=O)c3ccncc3)cccc2C1=O — the same, 5
- CN(C)CC#Cc1cccc(-c2nc(C(=O)NCc3ccc4c(c3)OCO4)cc3c2[C@@H](CCO)N(S(=O)C(C)(C)C)C3)c1 (stereo partly specified) — lower, 2.02
- CC(C)N1C[C@@H](CN(C)Cc2ccc(Cl)cc2)Oc2c(NC(=O)c3ccncc3)cccc2C1=O — the same, 5
- CC(C)N1C[C@H](CN(C)Cc2ccc(Cl)cc2)Oc2c(NC(=O)c3ccncc3)cccc2C1=O — the same, 5
- CC(C)N1C[C@@H](CN(C)Cc2ccc(Cl)cc2)Oc2c(C(=O)Nc3ccncc3)cccc2C1=O — the same, 5
- CC(C)N1C[C@@H](CN(C)Cc2ccc(Cl)cc2)Oc2c(NC(=O)c3ccncc3)cc(F)cc2C1=O — the same, 5
- CN(C)C(=O)c1cccc(-c2ccc([C@H]3[C@H](CO)N4CCCCN(C(=O)C5CCC5)C[C@@H]34)cc2)c1 — lower, 1.89
- CC(C)N1C[C@@H](CN(C)Cc2ccc(Cl)c(Cl)c2)Oc2c(NC(=O)c3ccncc3)cccc2C1=O — the same, 5
- CC(C)N1C[C@@H](CN(C)CCc2ccc(Cl)cc2)Oc2c(NC(=O)c3ccncc3)cccc2C1=O — the same, 5
